Results pooled from the literature.
Target: Tyrosine-protein kinase Lck (LCK, Homo sapiens, UniProt P06239)

CNC(=O)c1ccccc1Nc1nc(Nc2ccc(CO)nc2)ncc1Cl  remaining activity (enzyme activity, inhibitor; 1 µM): 3.38%
C[C@H]1CC[C@H](n2c3cnccc3c3cnc(Nc4ccc5c(n4)CCN(C(=O)CO)C5)nc32)CC1  remaining binding (binding, competition with immobilised ligand; 1 µM): 49%
CC#CC(=O)N1CCC[C@H]1c1nc(-c2ccc(C(=O)Nc3ccccn3)cc2)c2c(N)nccn12  inhibition (enzyme activity, inhibitor; 1 µM): 10%
C#Cc1cc(-c2cc(Nc3nc(N[C@@H](C)c4ccc(F)cn4)ncc3Cl)n[nH]2)ccc1C=O  inhibition (enzyme activity, inhibitor; 0.2 µM): 78.9%
C=CC(=O)N1CCC[C@@H](n2nc(-c3ccc(Oc4ccccc4)cc3)c3c(N)ncnc32)C1  inhibition (enzyme activity, inhibitor; 1 µM): 99%
CN1CCN(C(=O)c2ccc(NC(=O)Nc3ccc(N(C)c4ccnc(Nc5ccc(CS(C)(=O)=O)cc5)n4)cc3)cc2)CC1  remaining binding (binding, competition with immobilised ligand; 1 µM): 85%
C#Cc1cnc(Nc2ccc(CO)nc2)nc1Nc1ccccc1S(C)(=O)=NC#N (stereo not shown)  remaining activity (enzyme activity, inhibitor; 1 µM): 12.7%
C1=C/COCc2cc(ccc2OCCN2CCCC2)Nc2nccc(n2)-c2cccc(c2)COC/1  remaining binding (binding; 0.1 µM): 53%
C#Cc1cnc(Nc2ccc(CO)cc2)nc1Nc1ccccc1C(=O)NC  remaining activity (enzyme activity, inhibitor; 1 µM): 2.4%
CCCCC(=O)Nc1ccc(-c2ccc3ncn(CCC)c(=O)c3c2)cn1  remaining binding (binding, competition with immobilised ligand; 0.5 µM): 100%
